“And” between values parts separate entries of the source, which are not always exact repeats. Equal values may be shown once.
Legend:
Mus musculus [1] = species on record: Mus musculus; assay: Compound is evaluated for therapeutic efficacy; type: ADME, organism-based; details: in vivo
Outline: (§1)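 Female A/J mice (~20 g, groups of 6–8) inoculated via tail vein with 10^4 Plasmodium berghei sporozoites. Drug, conjugate or carrier alone in 0.5 mL PBS given intravenously 2–3 h later; doses as mg primaquine base/kg. Giemsa-stained thin blood smears were read up to day 12, and mice without parasitemia by day 12 were scored cured. An untreated control group was run per experiment. CPD50 came from probit-transformed dose–response data, with results pooled from at least two experiments.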

[2] = (§2) Compound is evaluated for acute lethal toxicity by intravenous administration; type: organism-based; details: mouse, in vivo
Outline: (§3)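 Noninfected mice in groups of eight, given a single intravenous injection of varying doses (mg primaquine base/kg) of free or protein-coupled drug. Highest conjugate dose was limited by solubility.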

Mus musculus [3] = assay: as §2; type: organism-based; details: in vivo; outline: as §3
Mus musculus [4] = assay: Free and protein-conjugated compound is evaluated for curative effect, at the 11 mg/kg; type: functional; outline: as §1
Mus musculus [5] = assay: Free and protein-conjugated compound is evaluated for curative effect, at the 14.5 mg/kg; type: functional; outline: as §1
Mus musculus [6] = assay: Free and protein-conjugated compound is evaluated for curative effect, at the 7 mg/kg; type: functional; outline: as §1
Mus musculus [7] = assay: Free and protein-conjugated compound is evaluated for curative effect, at the 8 mg/kg; type: functional; outline: as §1
Mus musculus [8] = assay: Free and protein-conjugated compound is evaluated for curative effect, at the 9.5 mg/kg; type: functional; outline: as §1
[9] = Ratio of LD50 (lethal toxicity in mice) to that of CPD50 (therapeutic efficacy); type: organism-based; details: mouse, in vivo
Outline: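 Therapeutic index as LD50/CPD50 (mg primaquine base/kg). LD50 came from probit analysis of deaths after intravenous dosing of noninfected mice, groups of eight. CPD50 came from probit analysis of cure (no parasitemia by day 12) in A/J mice given intravenous drug 2–3 h after intravenous inoculation of 10^4 P. berghei sporozoites.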

Compound: COc1cc(NC(C)CCCN)c2ncccc2c1 (centres undefined) [PRIMAQUINE]
- CPD50 (Mus musculus [1]): 13 mg/kg and 20 mg/kg
- LD50 [2]: 16 mg/kg
- LD10 (Mus musculus [3]): 13 mg/kg
- Cure (Mus musculus [4]): 20%
- Cure (Mus musculus [5]): 69%
- Cure (Mus musculus [6]): 0%
- Cure (Mus musculus [7]): 13%
- Cure (Mus musculus [8]): 13%
- selectivity ratio [9]: 1.2

From ChEMBL document CHEMBL1123441, “Carrier-linked primaquine in the chemotherapy of malaria” (J Med Chem, 1986)
